# Assay results from ChEMBL document CHEMBL3596178, “Synthesis and biological evaluation of curcumin derivatives containing NSAIDs for their anti-inflammatory activity” (Bioorg Med Chem Lett, 2015).
# pIC50: −log10 of the molar value. The source made the active and inactive calls. The calls are words filed in the database; no cut-off is given here.
# Legend:
# [1] = test system: Mus musculus; test: Anti-inflammatory activity in BALB/c mouse assessed as reduction in TPA-induced ear edema by measuring weight of ear punches at 0.75 uM applied topically 6 mins before to TPA treatment; type: functional
# In short: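 Female BALB/c mice; TPA applied topically to ears, test agents applied topically 6 min before TPA. Edema read as weight of 6 mm diameter ear punch biopsies. Screening concentration 0.75 µM.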
# [2] = test system: RAW264.7; test: Inhibition of TPA-induced cell proliferation of mouse RAW264.7 cells; type: functional, cell-based
# In short: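 RAW 264.7 macrophages; proliferation measured by MTT assay. IC50 reported as mean±SD of three independent experiments.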
# [3] = test system: Mus musculus; test: Anti-inflammatory activity in BALB/c mouse model of TPA-induced ear edema assessed as reduction in Ikappa-Balpha phosphorylation level at 0.75 uM applied topically 6 mins before to TPA treatment by immunohistochemistry; type: functional, organism-based
# In short: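 TPA-induced ear edema in BALB/c mice, agents applied topically before TPA. Ear tissue examined immunohistochemically with an anti-phospho-Ser36 IκBα antibody and a nonphosphorylated IκB antibody.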
# [4] = test system: Mus musculus; test: Anti-inflammatory activity in BALB/c mouse model of TPA-induced ear edema assessed as reduction in p65 nuclear translocation at 0.75 uM applied topically 6 mins before to TPA treatment by immunohistochemistry; type: functional, organism-based
# In short: (§1)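 TPA-induced ear edema in BALB/c mice, agents applied topically before TPA. Ear tissue examined immunohistochemically with a nonphosphorylated p65 antibody and an anti-phospho-Ser536 p65 antibody.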
# [5] = test system: Mus musculus; test: Anti-inflammatory activity in BALB/c mouse model of TPA-induced ear edema assessed as reduction in IL-1beta levels at 0.75 uM applied topically 6 mins before to TPA treatment by immunohistochemistry; type: functional, organism-based
# [6] = test system: Mus musculus; test: Anti-inflammatory activity in BALB/c mouse model of TPA-induced ear edema assessed as reduction in IL-6 levels at 0.75 uM applied topically 6 mins before to TPA treatment by immunohistochemistry; type: functional, organism-based
# [7] = test system: Mus musculus; test: Anti-inflammatory activity in BALB/c mouse model of TPA-induced ear edema assessed as reduction in inflammatory cells infiltration at 0.75 uM applied topically 6 mins before to TPA treatment by H and E staining method; type: functional, organism-based
# In short: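 Female BALB/c mouse ears pretreated topically with agents or acetone (control), then TPA applied topically. Ear sections stained with H&E and assessed histologically for epidermal hyperkeratosis, stratum corneum thickening and inflammatory cell infiltration.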
# [8] = test system: Mus musculus; test: Anti-inflammatory activity in BALB/c mouse model of TPA-induced ear edema assessed as reduction in IKK activity level at 0.75 uM applied topically 6 mins before to TPA treatment by immunohistochemistry; type: functional, organism-based
# [9] = test system: Mus musculus; test: Anti-inflammatory activity in BALB/c mouse model of TPA-induced ear edema assessed as reduction in TNFalpha levels at 0.75 uM applied topically 6 mins before to TPA treatment by immunohistochemistry; type: functional, organism-based
# [10] = test system: Mus musculus; test: Anti-inflammatory activity in BALB/c mouse model of TPA-induced ear edema assessed as reduction in phosphorylated p65 level at 0.75 uM applied topically 6 mins before to TPA treatment by immunohistochemistry; type: functional, organism-based; in short: as §1
SMILES,inhibition (INH) [1] [%],pIC50 [2],also measured
COc1cc(/C=C/C(=O)CC(=O)/C=C/c2ccc(OC(=O)c3ccccc3O)c(OC)c2)ccc1OC(=O)c1ccccc1O,38.5,5.21,–
COc1cc(/C=C/C(=O)CC(=O)/C=C/c2ccc(OC(=O)CCc3nc(-c4ccccc4)c(-c4ccccc4)o3)c(OC)c2)ccc1OC(=O)CCc1nc(-c2ccccc2)c(-c2ccccc2)o1,10,< 4.52,–
COc1cc(/C=C/C(=O)CC(=O)/C=C/c2ccc(OC(=O)c3ccccc3O)c(OC)c2)ccc1O,91.8,< 4.52,inhibition [3]: Active; inhibition [4]: Active; inhibition [5]: Active; inhibition [6]: Active; inhibition [7]: Active; inhibition [8]: Active
COc1cc(/C=C/C(=O)CC(=O)/C=C/c2ccc(OC(=O)c3ccccc3Nc3cccc(C)c3C)c(OC)c2)ccc1O,78,4.55,–
COc1cc(/C=C/C(=O)CC(=O)/C=C/c2ccc(OC(=O)c3ccccc3Nc3cccc(C)c3C)c(OC)c2)ccc1OC(=O)c1ccccc1Nc1cccc(C)c1C,10,< 4.52,–
COc1cc(/C=C/C(=O)CC(=O)/C=C/c2ccc(O)c(OC)c2)ccc1O [CURCUMIN],–,4.64,–
COc1cc(/C=C/C(=O)CC(=O)/C=C/c2ccc(OC(=O)c3ccccc3OC(=O)c3ccccc3O)c(OC)c2)ccc1OC(=O)c1ccccc1OC(=O)c1ccccc1O,93.3,< 4.52,inhibition [3]: Active; inhibition [9]: Active; inhibition [7]: Active; inhibition [10]: Active; inhibition [8]: Active
CCc1cccc2c3c([nH]c12)C(CC)(CC(=O)Oc1ccc(/C=C/C(=O)CC(=O)/C=C/c2ccc(O)c(OC)c2)cc1OC)OCC3 (stereo unspecified),10,4.60,–
COc1cc(/C=C/C(=O)CC(=O)/C=C/c2ccc(OC(=O)c3ccccc3Nc3cccc(Cl)c3C)c(OC)c2)ccc1OC(=O)c1ccccc1Nc1cccc(Cl)c1C,10,4.55,–
COc1ccc2c(c1)c(CC(=O)Oc1ccc(/C=C/C(=O)CC(=O)/C=C/c3ccc(OC(=O)Cc4c(C)n(C(=O)c5ccc(Cl)cc5)c5ccc(OC)cc45)c(OC)c3)cc1OC)c(C)n2C(=O)c1ccc(Cl)cc1,10,< 4.52,–
COc1cc(/C=C/C(=O)CC(=O)/C=C/c2ccc(OC(=O)Cc3ccccc3Nc3c(Cl)cccc3Cl)c(OC)c2)ccc1OC(=O)Cc1ccccc1Nc1c(Cl)cccc1Cl,10,< 4.52,–
COc1cc(/C=C/C(=O)CC(=O)/C=C/c2ccc(OC(=O)c3ccccc3OC(C)=O)c(OC)c2)ccc1O,10,< 4.52,–
CCc1cccc2c3c([nH]c12)C(CC)(CC(=O)Oc1ccc(/C=C/C(=O)CC(=O)/C=C/c2ccc(OC(=O)CC4(CC)OCCc5c4[nH]c4c(CC)cccc54)c(OC)c2)cc1OC)OCC3 (stereo unspecified),–,< 4.52,–
COc1cc(/C=C/C(=O)CC(=O)/C=C/c2ccc(OC(=O)c3ccccc3OC(=O)c3ccccc3O)c(OC)c2)ccc1O,10,< 4.52,–
COc1cc(/C=C/C(=O)CC(=O)/C=C/c2ccc(OC(=O)C(C)c3ccc(CC(C)C)cc3)c(OC)c2)ccc1O (stereo unspecified),91.8,< 4.52,–
COc1ccc2cc([C@@H](C)C(=O)Oc3ccc(/C=C/C(=O)CC(=O)/C=C/c4ccc(OC(=O)[C@H](C)c5ccc6cc(OC)ccc6c5)c(OC)c4)cc3OC)ccc2c1,10,< 4.52,–
COc1cc(/C=C/C(=O)CC(=O)/C=C/c2ccc(OC(=O)Cc3ccccc3Nc3c(Cl)cccc3Cl)c(OC)c2)ccc1O,10,< 4.52,–
COc1cc(/C=C/C(=O)CC(=O)/C=C/c2ccc(OC(=O)c3ccccc3OC(C)=O)c(OC)c2)ccc1OC(=O)c1ccccc1OC(C)=O,87.8,< 4.52,–
O=C(O)c1ccccc1O,–,–,inhibition [7]: Active
COc1cc(/C=C/C(=O)CC(=O)/C=C/c2ccc(OC(=O)CCc3nc(-c4ccccc4)c(-c4ccccc4)o3)c(OC)c2)ccc1O,75,4.71,–
COc1cc(/C=C/C(=O)CC(=O)/C=C/c2ccc(OC(=O)c3ccccc3Nc3cccc(Cl)c3C)c(OC)c2)ccc1O,85,5.04,–
COc1cc(/C=C/C(=O)CC(=O)/C=C/c2ccc(OC(=O)C(C)c3cccc(C(=O)c4ccccc4)c3)c(OC)c2)ccc1OC(=O)C(C)c1cccc(C(=O)c2ccccc2)c1 (stereo unspecified),10,< 4.52,–
"COc1ccc2cc(C(C)C(=O)Oc3ccc(/C=C/C(=O)CC(=O)/C=C/c4ccc(O)c(OC)c4)cc3OC)ccc2c1 (single isomer, unassigned)",87.8,4.73,–
COc1cc(/C=C/C(=O)CC(=O)/C=C/c2ccc(OC(=O)c3ccccc3Nc3cccc(C(F)(F)F)c3)c(OC)c2)ccc1O,90,5.26,–
O=C(Oc1ccccc1C(=O)O)c1ccccc1O,–,–,inhibition [7]: Active
COc1cc(/C=C/C(=O)CC(=O)/C=C/c2ccc(OC(=O)c3cc(-c4ccc(F)cc4F)ccc3O)c(OC)c2)ccc1O,10,4.89,–
COc1cc(/C=C/C(=O)CC(=O)/C=C/c2ccc(OC(=O)c3ccccc3Nc3cccc(C(F)(F)F)c3)c(OC)c2)ccc1OC(=O)c1ccccc1Nc1cccc(C(F)(F)F)c1,10,4.89,–
COc1cc(/C=C/C(=O)CC(=O)/C=C/c2ccc(OC(=O)C(C)c3ccc(CC(C)C)cc3)c(OC)c2)ccc1OC(=O)C(C)c1ccc(CC(C)C)cc1 (stereo unspecified),–,5.13,–
COc1cc(/C=C/C(=O)CC(=O)/C=C/c2ccc(OC(=O)c3cc(-c4ccc(F)cc4F)ccc3O)c(OC)c2)ccc1OC(=O)c1cc(-c2ccc(F)cc2F)ccc1O,85,< 4.52,–
COc1cc(/C=C/C(=O)CC(=O)/C=C/c2ccc(OC(=O)C(C)c3cccc(C(=O)c4ccccc4)c3)c(OC)c2)ccc1O (stereo unspecified),68.8,5.05,–
